Published values collected from several papers.
In brackets after ≈: the same amount, converted by molar mass.
Organism: Mycobacterium tuberculosis
Read-out: microbial growth
Strain: H37RV

SMILES | concentration | time | measurement | value
Nc1c(C(=O)N2CCOCC2)sc2nc(Cl)ccc12 | – | – | IC50 | > 100 µM
NC(=S)c1cncc(Cn2c(=S)[nH]c3cc(CO)c(Cl)cc3c2=O)c1 | – | – | MIC90 | 4.61 µM (≈ 1.81 µg/mL)
COc1ccc(-c2cc(C(F)(F)F)c3c(N)c(C(=O)Nc4ccc(C)c(C)c4)sc3n2)cc1 | – | – | IC50 | > 100 µM
NNC(=O)c1ccncc1 | – | – | MIC50 | 0.56 µg/mL (≈ 4.08 µM)
CC(C)c1ccc(Cn2c(=S)[nH]c3ccc(Cl)cc3c2=O)cn1 | – | – | MIC90 | > 100 µM
CC(CNc1cc(-c2ccccn2)nc2nncn12)c1ccccc1 (centres unmarked) | – | – | MIC | 35 µM (≈ 11.6 µg/mL)
O=c1c2cc(Cl)ccc2[nH]c(=S)n1Cc1cncc(-c2nnn[nH]2)c1 | – | – | MIC90 | > 100 µM
NCC[C@H](O)C(=O)N[C@@H]1C[C@H](N)[C@@H](O[C@H]2O[C@H](CN)[C@@H](O)[C@H](O)[C@H]2O)[C@H](O)[C@H]1O[C@H]1O[C@H](CO)[C@@H](O)[C@H](N)[C@H]1O | 2.5 µg/mL | – | inhibition | ~90%
O=c1c2cc(Cl)ncc2[nH]c(=S)n1Cc1cccnc1 | – | – | MIC90 | 17.6 µM (≈ 5.36 µg/mL)
Clc1ccc(CCNc2cc(-c3ccccn3)nc3nnc(C4CC4)n23)cc1 | – | – | MIC | 36 µM (≈ 14.1 µg/mL)
O=c1c2ccncc2[nH]c(=S)n1Cc1cccnc1 | – | – | MIC90 | > 100 µM
COc1ccc(-c2cc(C(F)(F)F)c3c(N)c(C(=O)Nc4cccc(C)c4C)sc3n2)cc1OC | – | – | IC50 | > 100 µM
CCc1ccc(CCNc2cc(-c3ccccn3)nc3nnc(C4CC4)n23)cc1 | – | 5 days | MIC | 17 to 50 µM (≈ 6.54 to 19.2 µg/mL)
O=c1[nH]c2cc(CO)c(Cl)cc2c(=O)n1Cc1cccnc1 | – | – | MIC90 | > 100 µM
Nc1c(C(=O)NCc2ccc(F)cc2)sc2nc(-c3ccccc3)ccc12 | – | – | IC50 | > 100 µM
CCc1ccc(CCNc2cc(-c3ccco3)nc3nncn23)cc1 | – | – | MIC | 0.43 µM (≈ 0.143 µg/mL)
COCCNC(=O)c1sc2nc(-c3ccc(OC)cc3)cc(C(F)(F)F)c2c1N | – | – | IC50 | > 100 µM
FC(F)(F)c1ccc(CCNc2cc(-c3ccccn3)nc3nncn23)cc1 | – | – | IC90 | 0.53 µM
COc1ccc(-c2cc(C(F)(F)F)c3c(N)c(C(=O)NCc4ccccc4)sc3n2)cc1 | – | – | IC50 | > 100 µM
Fc1ccc(CCOc2cc(-c3ccccn3)nc3nncn23)cc1 | – | – | MIC | > 100 µM
